Experimental data pooled from the literature.
Each line is one published result; the experiments were not run side by side.
Cell line: HCT-116
Effect on: cell growth or viability

Compound	test	setting	measurement	value
COc1ccc(C(=O)/C=C/c2cccc3ccccc23)cc1S(N)(=O)=O	SRB	10 µM	inhibition	192%
Cc1nc2ccc(Cl)cc2c(=O)n1NC(=O)CCl	LDH	200 µg/mL, 24 h	viability	89%
COc1cc(CNC(=O)CCCC/C=C/C(C)C)ccc1O	SRB	10 µM	inhibition	0%
COc1ccc(C=NNC(=O)c2sc(Nc3ccccc3)c(C(=O)Nc3ccc(OC)cc3)c2NC(C)=O)cc1	SRB	10 µM, 48 h	viability	46.8%
S=C([S][Au-][P+](CCCCCC[P+]([Au-][S]C(=S)n1cccn1)(c1ccccc1)c1ccccc1)(c1ccccc1)c1ccccc1)n1cccn1	–	–	GI50	420 nM
COc1ccc(NC(=O)c2c(Nc3ccccc3)sc(C(=O)NN=Cc3cc(OC)c(OC)c(OC)c3)c2NC(C)=O)cc1	SRB	0.1 µM, 48 h	viability	86.1%
COc1ccc(C(=O)/C=C/c2ccccc2Br)cc1S(N)(=O)=O	SRB	48 h	GI50	1500 nM
COc1ccc(NC(=O)c2c(Nc3ccccc3)sc(C(=O)NN=Cc3ccc(Cl)cc3)c2NC(C)=O)cc1	SRB	10 nM, 48 h	viability	95.1%
COc1cc2c(OC)nc3c4cc5c(cc4cc(OCCCN(C)C)c3c2cc1OC)OCO5	MTT	72 h	GI50	15000 nM
COc1cc(CNC(=O)C[C@H](C)CCC=C(C)C)ccc1OCc1cn(-c2ccc(Cl)cc2)nn1	SRB	10 µM	inhibition	41%
COc1ccc(NC(=O)c2c(Nc3ccccc3)sc(C#N)c2NC(=O)CNc2ccc(O)cc2)cc1	SRB	10 nM, 48 h	viability	93.1%
COc1ccc(C(=O)/C=C/c2cc3c(cc2Br)OCO3)cc1S(N)(=O)=O	SRB	10 µM	inhibition	198%
COc1ccc(NCC(=O)Nc2c(C#N)sc(Nc3ccccc3)c2C(=O)Nc2ccc(OC)cc2)cc1	SRB	1 µM, 48 h	viability	70.2%
COc1ccc(C(=O)/C=C/c2ccc3ccccc3c2)cc1S(N)(=O)=O	SRB	48 h	GI50	1900 nM
COc1cc2c(OC)nc3c4cc5c(cc4cc(OCCCN4CC=CC4)c3c2cc1OC)OCO5	MTT	72 h	GI50	1300 nM
COc1ccccc1/C=C/C(=O)c1ccc(OC)c(S(N)(=O)=O)c1	SRB	10 µM	inhibition	95%
COc1ccc(NC(=O)c2c(Nc3ccccc3)sc(C#N)c2NC(=O)CNc2ccc(OC)c(OC)c2)cc1	SRB	10 µM, 48 h	viability	53.6%
Cc1nc2ccc(Br)cc2c(=O)n1/N=C/c1ccc(C(=O)O)cc1	LDH	200 µg/mL, 24 h	viability	53.5%
CCN(CC)CCOc1cc2cc3c(cc2c2nc(OC)c4cc(OC)c(OC)cc4c12)OCO3	MTT	72 h	GI50	≥ 100000 nM
COc1ccc(NC(=O)c2c(Nc3ccccc3)sc(C#N)c2NC(=O)CNc2ccc(Cl)cc2)cc1	SRB	10 µM, 48 h	viability	48.6%
COc1ccc(C(=O)/C=C/c2cccc(Br)c2)cc1S(N)(=O)=O	SRB	10 µM	inhibition	199%
COc1cc2c(OC)nc3c4cc5c(cc4cc(OCCCN4CCCC4)c3c2cc1OC)OCO5	MTT	72 h	GI50	2400 nM
COc1ccc(NC(=O)c2c(Nc3ccccc3)sc(C#N)c2NC(=O)CNc2ccc([N+](=O)[O-])cc2)cc1	SRB	0.1 µM, 48 h	viability	83.9%
COc1cc(/C=N/n2c(C)nc3ccc(C)cc3c2=O)cc([N+](=O)[O-])c1O	LDH	200 µg/mL, 24 h	viability	90%
COc1ccc(C(=O)/C=C/c2ccc(Cl)c(Cl)c2)cc1S(N)(=O)=O	SRB	48 h	GI50	1200 nM
COc1cc2c(OC)nc3c4cc5c(cc4cc(OCCN(C)C)c3c2cc1OC)OCO5	MTT	72 h	GI50	> 100000 nM
COc1ccc(C(=O)/C=C/c2cccc(Cl)c2)cc1S(N)(=O)=O	SRB	48 h	GI50	1200 nM
CNS(=O)(=O)Nc1nccc(Cc2c(C)c3ccc(Oc4ncccn4)cc3oc2=O)c1F	CCK-8	–	GI50	3230 nM
